KCNQ1 act – potentiators or activators of KCNQ1 channel, primary screen, cell-based, thallium flux, high-throughput | Potassium voltage-gated channel subfamily KQT member 1 (Homo sapiens), P51787 | CHO-K1 KCNQ1, thallium flux FluxOR fluorescence; active compounds read high | B-score at 10 µM | hit rate 0.35% among 310,000 | AID 2648, 2010;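 active = fluorescence ratio B-score, a plate-corrected score, at least three library SD, with initial intensity B-score within 5 SD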
Target sequence (P51787 whole entry, looked up): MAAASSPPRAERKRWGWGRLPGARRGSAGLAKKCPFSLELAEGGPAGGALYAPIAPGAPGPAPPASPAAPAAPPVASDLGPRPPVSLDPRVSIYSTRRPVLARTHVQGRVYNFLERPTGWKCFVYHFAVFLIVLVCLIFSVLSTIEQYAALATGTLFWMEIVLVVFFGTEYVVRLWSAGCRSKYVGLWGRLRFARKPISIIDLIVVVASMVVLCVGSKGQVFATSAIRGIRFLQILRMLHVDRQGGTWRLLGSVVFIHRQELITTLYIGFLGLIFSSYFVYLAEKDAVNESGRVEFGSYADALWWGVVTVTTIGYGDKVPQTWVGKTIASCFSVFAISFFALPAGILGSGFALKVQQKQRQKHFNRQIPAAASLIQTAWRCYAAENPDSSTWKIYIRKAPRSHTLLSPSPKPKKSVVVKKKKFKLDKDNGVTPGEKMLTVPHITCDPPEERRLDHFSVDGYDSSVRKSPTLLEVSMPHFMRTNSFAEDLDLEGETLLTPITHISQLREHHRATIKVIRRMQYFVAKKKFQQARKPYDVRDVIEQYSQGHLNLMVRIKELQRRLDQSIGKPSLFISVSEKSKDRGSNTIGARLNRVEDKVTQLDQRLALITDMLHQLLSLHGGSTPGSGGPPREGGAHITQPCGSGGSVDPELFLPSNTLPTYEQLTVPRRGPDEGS
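assay system = CHO-K1 cells stably expressing KCNQ1 | medium = assay buffer, equal DMSO in all wells | timing = 37 °C overnight plating, 90-min dark dye load, 20-min compound pretreatment | measured by = kinetic FluxOR thallium fluorescence, 10-s 1-Hz baseline, 110-s post-stimulus read | measure = fluorescence change relative to baseline, converted to B score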
KCNK3 inh – human KCNK3 channel inhibitors, primary screen, CHO cells, FluxOR thallium flux, B-score. Potassium channel subfamily K member 3 (Homo sapiens), O14649. FluxOR fluorescence; active compounds read low. B-score at 10 µM. hit rate 0.84% among 340,000;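 active = B-score under library mean minus 4 SD, starting fluorescence ratio at most library mean plus 5 SD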;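 also: more negative B-score means stronger inhibition of thallium flux through KCNK3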
PHOSPHO1 inh – PubChem AID 1565. inhibition, % at 13.3 µM. recombinant PHOSPHO1, absorbance phosphatase assay. Phosphoethanolamine/phosphocholine phosphatase (Homo sapiens), Q8TCT1. hit rate 1.1% among 290,000; in the data active = inhibition above about 60%
hERG rescue – hERG rescue from dofetilide block, primary screen, cell-based, CHO-hERG, FluxOR thallium flux, dofetilide IC70. hit rate 0.51% among 310,000. Voltage-gated inwardly rectifying potassium channel KCNH2 (Homo sapiens), Q12809. activation (rescue from dofetilide block), less the hit threshold, % at 10 µM. dofetilide IC70 present;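 active = activation above the mean of controls blocked by dofetilide plus 5 SD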;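 also: thallium influx through hERG after potassium depolarization seen as dye fluorescence rise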
KCNK9 block – KCNK9 potassium channel inhibitors, primary screen, HEK293 cells, thallium flux | Potassium channel subfamily K member 9 (Homo sapiens), Q9NPC2 | FluxOR thallium flux fluorescence; active compounds read low | B-score at 10 µM | hit rate 1.2% among 310,000 | AID 488922, 2010;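 active = ratio B-score over 3 SD below the library mean, with starting fluorescence within 5 SD of its mean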;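 also: negative B-score means less thallium flux so channel inhibition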
KCNQ1 block – inhibitors of human KCNQ1 channel, primary screen, cell-based, thallium flux, high-throughput; Potassium voltage-gated channel subfamily KQT member 1 (Homo sapiens), P51787; CHO-K1 KCNQ1, FluxOR thallium flux fluorescence; active compounds read high; B-score at 10 µM; hit rate 1.3% among 310,000; AID 2642, 2010;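 active = compounds whose thallium flux B-score, printed positive for inhibition, exceeds three library SD while starting fluorescence stays within three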;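 also: channel opened by potassium depolarization with thallium stimulus after 20 min compound exposure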
Starred values were filed as active, the others as inactive; i = inactive; nt = no result shown. This is a sample that favours compounds with a hit; in the whole collection about 4% have one here.

SMILES	KCNQ1 act	KCNK3 inh	PHOSPHO1 inh	hERG rescue	KCNK9 block	KCNQ1 block
O=C(N/N=C/c1cccc([N+](=O)[O-])c1O)c1cccs1	i	i	0.8	-9.8	i	i
CN1CCN(C(=S)NC(=O)c2ccc(Cl)cc2)CC1	i	i	12.9	-5.0	i	i
CC(C)=CCc1c2c(c3occ(-c4ccc(O)cc4)c(=O)c3c1O)C=CC(C)(C)O2	i	i	-21.2	-7.6	i	i
CC(=O)c1c(C)[nH]c(C(=O)Nc2nc(-c3ccccc3)c(C)s2)c1C	i	i	-8.9	-15.7	i	i
Nc1nc(SCC(=O)c2ccc(F)cc2)n[nH]1	i	i	40.3	-4.0	i	i
CCCCC(CC)CN1C(=O)/C(=C/c2ccncc2)SC1=S (centres undefined)	i	i	6.0	-2.9	i	7*
CCOC(=O)C(C)On1c(-c2ccccc2)nc2ccc([N+](=O)[O-])cc21 (centres undefined)	i	i	0.9	-16.1	i	i
O=C(Nc1ccc(CN2CCOCC2)cc1)c1ccco1	i	i	nt	-2.6	i	i
CCCn1c(=O)c2ccccc2n2c(SCCNCCO)nnc12	i	i	9.4	-6.5	i	i
N#Cc1cccc(NC(=O)Cc2ccccc2)c1	i	i	61.8*	-11.7	i	i
Cc1cccc(N2CCN(C(=O)Cn3sc4nc(C)cc(C)c4c3=O)CC2C)c1 (centres undefined)	14*	i	14.6	-7.8	i	i
c1cn2cc(-c3ccc4c(c3)OCO4)nc2s1	i	i	68.4*	-12.1	i	i
CNC(=O)COC(=O)CCC(=O)c1ccc(Cl)cc1	i	i	-34.8	-3.1	i	i
O=C(Nc1cc([N+](=O)[O-])ccc1N1CCOCC1)c1ccco1	i	i	8.4	13.5*	i	i
COc1ccc(NC(=O)C(=O)NNC(=O)c2cccs2)cc1	i	i	10.8	6.9*	i	i
CC(Oc1ccccc1Cl)C(=O)/C=C/N(C)C (centres undefined)	i	i	-1.1	-5.4	i	i
O=C(O)c1ccc(N/N=C/c2c(F)cccc2Cl)cc1	i	i	39.9	-8.0	i	i
O=C(NCc1ccc(Cl)cc1)C1CCCN(C(=O)c2ccc(Cl)cc2)C1 (centres undefined)	nt	i	nt	nt	nt	nt
CCCc1cc(=O)[nH]c(SCC(=O)N(Cc2ccccc2)C(C)C)n1	i	i	-11.7	-4.6	-6.99*	i
CCOC(=O)c1ccc2c(c1)nc(SC/C(O)=C(\C#N)c1nc3ccccc3[nH]1)n2CC	i	i	87.7*	-7.7	i	i
COc1ccc(CN(Cc2cccn2C)S(=O)(=O)c2ccc(F)cc2)cc1	i	i	7.4	-2.1	-6.85*	i
Cc1nn(C)c(C)c1S(=O)(=O)N(CC(=O)NCc1ccco1)c1ccc(C(C)C)cc1	i	nt	0.1	-6.1	i	i
CCN(CC)P(=O)(Nc1ccc(C)cc1Br)c1ccc(N(C)C)cc1NC(=O)c1ccco1 (centres undefined)	i	i	-4.0	-17.3	i	7*
Cc1ccc(C(=O)CSc2ncn[nH]2)cc1	i	i	97.1*	-9.5	i	i
COCCOC(=O)C1=C(N)OC2=C(C(=O)CC(C)(C)C2)C1c1ccncc1 (centres undefined)	i	i	47.1	-7.9	i	i
SMILES	KCNQ1 act	KCNK3 inh	PHOSPHO1 inh	hERG rescue	KCNK9 block	KCNQ1 block
OCCC1CN(Cc2cccc3nccnc23)CCN1C1CCCC1 (centres undefined)	i	i	-6.4	-3.1	i	i
Cc1nc(NS(=O)(=O)c2ccccc2)sc1C(C)(C)C	i	i	3.4	-6.8	i	i
CC(=O)N1CCN(c2ccccc2NC(=O)COc2ccccc2C)CC1	i	i	45.5	-5.3	i	i
CC1=NN(c2ccc(Cl)c(C(=O)O)c2)C(=O)C1	i	i	-13.4	-3.0	i	i
CCCOc1ccc(-c2nc(=S)[nH][nH]2)cc1	i	i	95.4*	-19.0	i	i
O=[N+]([O-])c1ccc2nc(-c3ccc(Cl)cc3)n(OCc3ccccc3)c2c1	i	i	62.2*	-3.8	i	6*
CCc1ccc(NC(=O)CN(C)S(=O)(=O)c2ccc3[nH]c(=O)oc3c2)cc1	i	i	-9.6	-5.2	i	i
O=C(Nc1ccc(F)cc1)Nc1ccccc1NS(=O)(=O)c1cccs1	i	i	0.8	-10.9	i	i
Cc1ccc(-n2cccc2/C=C2/C(=N)N3C(=NC2=O)SN=C3S(C)(=O)=O)cc1	i	i	11.4	-21.6	i	10*
CCn1c(=O)c2c3c(sc2n2c(=S)[nH]nc12)CCC3	i	i	102.0*	-14.4	i	i
CCOC(=O)c1ccc(-n2c(CN3CCN(CCO)CC3)nc3ccc([N+](=O)[O-])cc3c2=O)cc1	i	i	-114.8	-11.5	i	i
COc1ccc(C(=O)C/C(=C\C(=O)c2ccc(C)cc2)c2ccccc2)cc1	i	i	-26.6	-13.5	i	6*
Cc1ccc(N2CSC3=C(C#N)C(c4cccs4)CC(=O)N3C2)cc1 (centres undefined)	i	i	57.2	-6.8	i	i
Cc1cc(C(=O)NC2CCCc3c2cnn3-c2ccc(C(C)(C)C)cc2)nn1C (centres undefined)	i	i	18.5	-22.8	i	8*
Cn1nnnc1SC(C(=O)Nc1cccc(C(F)(F)F)c1)c1ccccc1 (centres undefined)	i	i	6.3	-10.6	-7*	i
Cc1ccc(/C=N/NC(=O)CNC(=O)c2cccs2)cc1	i	i	66.2*	-10.4	i	i
CC(c1ccccc1)n1c(-c2cccs2)nc2c(c(=O)c3ccccc3n2C)c1=O (centres undefined)	i	i	0.1	-4.8	-8.09*	i
COc1ccc(CN2CCC(n3nccc3NC(=O)C3CCCC3)CC2)cc1	i	i	61.0*	-7.0	i	i
Cc1cccc(NC(=S)NNC(=O)c2csc3c2CCC(C)C3)c1 (centres undefined)	20*	i	30.7	-0.8	i	i
O=[N+]([O-])c1ccc(O)c(/C=N\N=C2c3ccccc3-c3ccccc32)c1	i	i	-1.3	-16.7	i	7*

Compound activity: PubChem, several laboratories
